41 compounds from ChEMBL document CHEMBL1124631, “3-(aminoalkyl)-1,2,3,4-tetrahydro-5H-[1]benzopyrano[3,4-c] pyridin-5-ones as potential anticholinergic bronchodilators” (1989) can be followed below.

The species entered for experiment [1] is Canis familiaris. The experiment is described as follows: Pulmonary selectivity measured as the ratio of salivation and bronchospasm. Format: functional, Canis lupus familiaris, Bronchiole. In a few lines:
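Pilocarpine-infused dog model measuring pulmonary resistance and salivary output under cumulative iv doses (1–10,000 μg/kg). ID50 for each response by log dose–response linear regression. Selectivity = ID50 for salivation inhibition divided by ID50 for bronchospasm inhibition. Most compounds tested in one dog.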

The next experiment relates to Cavia porcellus. Nature of the experiment: Methacholine challenge test was performed on guinea pigs by administration of compound at 25 mg/kg perorally. As to conditions: route oral. It is filed as functional. In outline:
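Hartley guinea pigs, six per treatment, dosed orally at 25 mg/kg 15 min before challenge. Exposed for 10 min to 0.1% methacholine chloride aerosol from two nebulizers in a closed chamber, air pressure 10 lb/in.². Time from aerosol onset to collapse recorded and averaged ± S.E.M. Non-collapsing animals removed at 10 min and scored 10.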

For experiment [2], the species on record is Canis familiaris. The experiment is described as follows: Compound dose for inhibiting dog cholinergic bronchoconstriction by 50% of control value. As to conditions: Canis lupus familiaris, Lung; read-out: ID50 (the source's name). Format: functional. In a few lines:
(§1)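 Dogs with femoral vein cannulated; respiratory rate, heart rate and arterial pressure monitored. Bunolol 0.5 mg/kg iv given 30 min before pilocarpine nitrate infusion (0.2 mg/kg/h) to induce bronchospasm and salivation. Saliva collected from catheterized Wharton's duct every 5 min. Cumulative iv doses 1–10,000 μg/kg given every 5 min. ID50 by linear regression of log cumulative dose vs % inhibition. Mostly one dog per compound.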

For experiment [3], the species on record is Canis familiaris. Nature of the experiment: Inhibition of dog salivation by 50% of control value. Format: functional. Particulars: Canis lupus familiaris; read-out: ID50 (the source's name). In a few lines:
as §1

As to `CCNC(C)CN1CCc2c(c(=O)oc3ccccc23)C1` (configuration not stated), in the experiment listed under Canis familiaris [1], the Ratio is listed as 5.9. Besides, the Collapse time with Cavia porcellus is 10 min.
As to `CCCN(CC)C(C)CN1CCc2c(c(=O)oc3cc(C)ccc23)C1` (configuration not stated), the Ratio in the experiment listed under Canis familiaris [1] is reported as 1.6. The ED50 was determined as 0.116 mg/kg in the experiment filed under Canis familiaris [2] and 0.182 mg/kg in the experiment filed under Canis familiaris [3]. The Collapse time with Cavia porcellus came to 7.6 min.
With `COc1cc2oc(=O)c3c(c2cc1OC)CCN(CC(C)N1CCOCC1)C3` (configuration not stated), in the experiment on Cavia porcellus, the Collapse time was 10 min.
Still for that read-out and setting: for `COc1cc2oc(=O)c3c(c2cc1OC)CCN(CCN1CCCCC1)C3` the value was 4.9 min.
As to `CCOc1cc2oc(=O)c3c(c2cc1OCC)CCN(CC(C)N1CCCCC1)C3` (configuration not stated), in the experiment listed under Canis familiaris [1], the Ratio is recorded as 1.5. Further, the ED50 in the experiment listed under Canis familiaris [2] was 0.126 mg/kg; in the experiment listed under Canis familiaris [3], 0.194 mg/kg. In the experiment on Cavia porcellus, this compound yielded a Collapse time of 10 min.
`COc1cc2oc(=O)c3c(c2cc1OC)CCN(CC(C)N1CCCCCC1)C3` (configuration not stated): the Collapse time in the experiment on Cavia porcellus was found to be 1.7 min.
Take `Cc1ccc2c3c(c(=O)oc2c1)CN(CC(C)N(C)C)CC3` (configuration not stated): in the experiment filed under Canis familiaris [1], the Ratio turned out to be 3.7. The Collapse time with Cavia porcellus is 10 min.
On to `Cc1cc2oc(=O)c3c(c2cc1C)CCN(CCN1CC2CCC(CC2)C1)C3`, for which the Ratio in the experiment filed under Canis familiaris [1] came out at 0.6. In addition, the ED50 worked out at 0.372 mg/kg in the experiment listed under Canis familiaris [2] and 0.223 mg/kg in the experiment listed under Canis familiaris [3]. This compound had a Collapse time with Cavia porcellus of 5.1 min.
In the case of `CCN(C)C(C)CN1CCc2c(c(=O)oc3cc(OC)c(OC)cc23)C1` (configuration not stated), the Ratio in the experiment listed under Canis familiaris [1] is 0.82. The values for the ED50 in the experiment filed under Canis familiaris [2] and in the experiment filed under Canis familiaris [3] were 0.135 mg/kg and 0.111 mg/kg, respectively. In addition, the Collapse time with Cavia porcellus was 6 min.
As to `COc1ccc2c3c(c(=O)oc2c1)CN(CCN1CCOCC1)CC3`, the Ratio in the experiment filed under Canis familiaris [1] was 0.63. The ED50 stood at 1.14 mg/kg in the experiment listed under Canis familiaris [2] and 0.714 mg/kg in the experiment listed under Canis familiaris [3]. Moreover, in the experiment with Cavia porcellus, the Collapse time amounted to 6.1 min.
With `CCN(C)C(C)CN1CCc2c(c(=O)oc3cc(OC)ccc23)C1` (configuration not stated), the Ratio in the experiment filed under Canis familiaris [1] is reported as 1.5. In addition, the ED50 in the experiment filed under Canis familiaris [2] amounted to 0.015 mg/kg; in the experiment filed under Canis familiaris [3], 0.023 mg/kg. Moreover, in the experiment with Cavia porcellus, the Collapse time was determined as 9.1 min.
For the compound `COc1cc2oc(=O)c3c(c2cc1OC)CCN(CCN1C(C)(C)CCCC1(C)C)C3`, in the experiment on Cavia porcellus, the Collapse time is on record as 2.8 min.
In the case of `Cc1cc2oc(=O)c3c(c2cc1C)CCN(CC(C)N1CCCC1)C3` (configuration not stated), the Ratio in the experiment filed under Canis familiaris [1] turned out to be 2.2. For the same compound, the ED50 in the experiment filed under Canis familiaris [2] is 0.315 mg/kg; in the experiment listed under Canis familiaris [3] it was 0.699 mg/kg. In the experiment with Cavia porcellus, this compound showed a Collapse time of 8.2 min.
In the same order, the values of `COc1ccc2c3c(c(=O)oc2c1)CN(CCN1CC2CCCC(C2)C1)CC3` are 0.15, 1.03 mg/kg, 0.154 mg/kg and 7.3 min.
As for `CCCN(C)C(C)CN1CCc2c(c(=O)oc3cc(OC)ccc23)C1` (configuration not stated), in the experiment listed under Canis familiaris [1], the Ratio is 1.2. Also, the ED50 came out at 0.073 mg/kg in the experiment listed under Canis familiaris [2] and 0.084 mg/kg in the experiment listed under Canis familiaris [3]. The Collapse time in the experiment on Cavia porcellus is 10 min.
The like results for `CCN(CC)CCN1CCc2c(c(=O)oc3cc(OC)ccc23)C1` were, in that order, 0.4, 0.394 mg/kg, 0.158 mg/kg and 8 min.
`COc1cc2oc(=O)c3c(c2cc1OC)CCN(CCN1CC2CCCC(C2)C1)C3`: in the experiment listed under Canis familiaris [2], the ED50 is 0.119 mg/kg. In the experiment on Cavia porcellus, the Collapse time came to 6.6 min.
On to `CCN(C)C(C)CN1CCc2c(c(=O)oc3cc(C)ccc23)C1` (configuration not stated), for which the Ratio in the experiment listed under Canis familiaris [1] stood at 2.2. The compound further had a Collapse time with Cavia porcellus of 8.8 min.
Turning to `CN1[C@@H]2CC[C@H]1C[C@@H](OC(=O)C(CO)c1ccccc1)C2` (some centres not stated) [ATROPINE], the Ratio in the experiment filed under Canis familiaris [1] is given as 0.46. Moreover, the ED50 in the experiment filed under Canis familiaris [2] amounted to 0.007 mg/kg; in the experiment listed under Canis familiaris [3] it was 0.0032 mg/kg.
On to `CCN(CC)C(C)CN1CCc2c(c(=O)oc3ccccc23)C1` (configuration not stated), for which the Ratio in the experiment listed under Canis familiaris [1] came out at 6.9. Moreover, the Collapse time in the experiment on Cavia porcellus was determined as 10 min.
Turning to `COc1ccc2c3c(c(=O)oc2c1)CN(CCN1CCCC1)CC3`, the Ratio in the experiment listed under Canis familiaris [1] is reported as 3. For the same compound, the ED50 in the experiment listed under Canis familiaris [2] was 0.246 mg/kg; in the experiment filed under Canis familiaris [3], 0.735 mg/kg. For the same compound, the Collapse time in the experiment on Cavia porcellus was determined as 9.1 min.
In the same order, the values of `CCOc1cc2oc(=O)c3c(c2cc1OCC)CCN(CCN1CC2CCC(CC2)C1)C3` are 0.79, 0.267 mg/kg, 0.21 mg/kg and 6.3 min.
Consider `COc1cc2oc(=O)c3c(c2cc1OC)CCN(CC(C)N(C)C)C3` (configuration not stated), for which the Ratio in the experiment listed under Canis familiaris [1] is on record as 4.5. This compound also had a Collapse time with Cavia porcellus of 5.2 min.
In the case of `COc1ccc2c3c(c(=O)oc2c1)CN(CCN(C)C)CC3`, the Collapse time with Cavia porcellus was 1.9 min.
On the same count and under the same terms, for `CCCN(C)C(C)CN1CCc2c(c(=O)oc3cc(OC)c(OC)cc23)C1` (configuration not stated) the value was 2.5 min.
Consider `COc1ccc2c3c(c(=O)oc2c1)CN(CC(C)N(C)C)CC3` (configuration not stated), for which the Ratio in the experiment listed under Canis familiaris [1] came out at 1.1. Also, the ED50 stood at 0.025 mg/kg in the experiment listed under Canis familiaris [2] and 0.027 mg/kg in the experiment listed under Canis familiaris [3]. In the experiment with Cavia porcellus, this compound displayed a Collapse time of 10 min.
`CCNC(C)CN1CCc2c(c(=O)oc3cc(OC)ccc23)C1` (configuration not stated): the Ratio in the experiment filed under Canis familiaris [1] was found to be 2.6. Further, the ED50 in the experiment filed under Canis familiaris [2] is 0.086 mg/kg; in the experiment listed under Canis familiaris [3], 0.227 mg/kg. In the experiment with Cavia porcellus, this compound yielded a Collapse time of 7.5 min.
In the same order, the values of `CC(C)c1ccc2c3c(c(=O)oc2c1)CN(CCN1CC2CCC(CC2)C1)CC3` are 0.61, 0.209 mg/kg, 0.128 mg/kg and 6.2 min.
With `COc1cc2oc(=O)c3c(c2cc1OC)CCN(CCN1CC2CCC1CC2)C3`, the Ratio in the experiment filed under Canis familiaris [1] is on record as 1. Also, the figures for the ED50 in the experiment listed under Canis familiaris [2] and in the experiment filed under Canis familiaris [3] were 0.137 mg/kg and 0.14 mg/kg, respectively. This compound also showed a Collapse time in the experiment with Cavia porcellus of 7.6 min.
In the case of `CCN(CC)C(C)CN1CCc2c(c(=O)oc3cc(OC)c(OC)cc23)C1` (configuration not stated), in the experiment listed under Canis familiaris [1], the Ratio came out at 3.5. Further, the Collapse time in the experiment with Cavia porcellus came to 7.8 min.
Take `COc1ccc2c3c(c(=O)oc2c1)CN(CCN1CCCCC1)CC3`: the Ratio in the experiment filed under Canis familiaris [1] is reported as 0.69. Also, the figures for the ED50 in the experiment listed under Canis familiaris [2] and in the experiment listed under Canis familiaris [3] were 0.205 mg/kg and 0.141 mg/kg, respectively. In the experiment with Cavia porcellus, this compound returned a Collapse time of 9.5 min.
In the case of `COc1ccc2c3c(c(=O)oc2c1)CN(CCN1CC2CCC1CC2)CC3`, the Ratio in the experiment filed under Canis familiaris [1] is reported as 1.6. The ED50 in the experiment listed under Canis familiaris [2] came out at 0.063 mg/kg; in the experiment listed under Canis familiaris [3], 0.102 mg/kg. The compound also displayed a Collapse time with Cavia porcellus of 10 min.
On to `CC(CN1CCc2c(c(=O)oc3ccccc23)C1)N1CCCC1` (configuration not stated), for which the Ratio in the experiment listed under Canis familiaris [1] is 2.2. Moreover, the ED50 in the experiment listed under Canis familiaris [2] was determined as 0.088 mg/kg; in the experiment filed under Canis familiaris [3], 0.19 mg/kg. Also, the Collapse time with Cavia porcellus stood at 10 min.
In the same order, the values of `Cc1ccc2c3c(c(=O)oc2c1)CN(CC(C)N1CCCC1)CC3` (configuration not stated) are 2.3, 0.1 mg/kg, 0.226 mg/kg and 8.7 min.
In the experiment with Cavia porcellus, `COc1cc2oc(=O)c3c(c2cc1OC)CCN(CCN1CCCCCC1)C3` yielded a Collapse time of 4 min.
Compound `CCCN(CC)C(C)CN1CCc2c(c(=O)oc3cc(OC)c(OC)cc23)C1` (configuration not stated) had a Collapse time in the experiment with Cavia porcellus of 3.7 min.
Same read-out and setting: for `CCNC(C)CN1CCc2c(c(=O)oc3cc(OC)c(OC)cc23)C1` (configuration not stated) the value was 1.7 min.
For `CC(CN1CCc2c(c(=O)oc3ccccc23)C1)N(C)C` (configuration not stated), the Ratio in the experiment listed under Canis familiaris [1] is 21.6. For the same compound, in the experiment on Cavia porcellus, the Collapse time was 10 min.
Take `CCN(CC)C(C)CN1CCc2c(c(=O)oc3cc(C)ccc23)C1` (configuration not stated): in the experiment listed under Canis familiaris [1], the Ratio is given as 4.6. For the same compound, in the experiment with Cavia porcellus, the Collapse time turned out to be 6.6 min.
In the experiment on Cavia porcellus, `COc1cc2oc(=O)c3c(c2cc1OC)CCN(CCCN1CCCCC1)C3` gave a Collapse time of 1.6 min.
On the same count and under the same terms, under `CCN1CCCC1CN1CCc2c(c(=O)oc3cc(OC)c(OC)cc23)C1.Cl.Cl` (configuration not stated) stands 2.8 min.
